Fewer inactive variants are shown than the library holds.
B1: tRNA (parent)
chain: GUUCCGUUGGCGUAAUGGUAACGCGUCUCCCUCCUAAGGAGAAGACUGCGGGUUCGAGUCCCGUACGGAACG

Variants of: B1
Assay: yeast fitness relative to wild type (ratio to wild type); higher = fitter; tRNA-Arg(CCU), competitive growth, 37 C, YPD
In short: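 Amplicons of the tRNA-Arg(CCU) gene were sequenced, 100-nucleotide paired-end, from the start population and from each end population of a pooled yeast competition. The competition, in six parallel replicates, lasted 24 hours in YPD at 37°C. Fitness relative to wild type was calculated from changes in genotype frequencies. Genotypes had to have ≥ 100 starting reads, and estimates < 0.5 were set to 0.5.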
C5A U7C U59A gave a yeast fitness of no more than 0.5.
C5G A14U A37U A45C showed a yeast fitness of no more than 0.5.
Work on C5A U35A yielded a yeast fitness of 0.73.
C5A U35G gave a yeast fitness of 0.636.
Work on C5G A14U C29U C33G A43U U54C yielded a yeast fitness of no more than 0.5.
C5G A14U G38A A40U G50C C60G A70G gave a yeast fitness of no more than 0.5.
C5A U13C U19C C33G showed a yeast fitness of no more than 0.5.
C5A U7C C34A G41C C60U A70U gave a yeast fitness of no more than 0.5.
Work on C5G A14C G18A U19C A43G A45C C46U yielded a yeast fitness of no more than 0.5.
For C5A U54C A70U, the yeast fitness was 0.532.
Variant C5A G41A A70G has a yeast fitness of 0.604.
For C5A U28A A40U C61G, the yeast fitness was no more than 0.5.
C5G A14U G25A G48C C61A C62U gave a yeast fitness of no more than 0.5.
For C5G A15C C29A C61G, the yeast fitness was no more than 0.5.
C5G A14U G25A G48C C61A gave a yeast fitness of 0.528.
Work on C5A U35G G41A G56A A70C yielded a yeast fitness of 0.543.
In the case of C5A U16A A45U, the yeast fitness is reported as 0.593.
Work on C5G A14G C24G A40U G48C C60U A69C yielded a yeast fitness of 0.601.
For C5A U16A G17A A42C, the yeast fitness was no more than 0.5.
Work on C5G A14C C29A C31G G56A yielded a yeast fitness of no more than 0.5.
Work on C5A U8C U35C G44A G48C C55G A69U yielded a yeast fitness of no more than 0.5.
For C5G A14C C30U C49U C61A, the yeast fitness was no more than 0.5.
C5A U47A C55A G68A gave a yeast fitness of no more than 0.5.
With C5A G44A the yeast fitness was 0.716.
For C5A G44C, the yeast fitness was 0.8.
With C5A U19A C27U C55U the yeast fitness was no more than 0.5.
C5A U19A showed a yeast fitness of 0.843.
In the case of C5A U47C G51A A65C, the yeast fitness is reported as no more than 0.5.
In the case of C5A U7C G63C, the yeast fitness is reported as no more than 0.5.
C5A G44C G48A G51A gave a yeast fitness of 0.609.
Work on C5G A14U G38C G39C C61U yielded a yeast fitness of no more than 0.5.
C5A U32C A65C gave a yeast fitness of 0.68.
C5A G48A C60A showed a yeast fitness of no more than 0.5.
For C5G A14U U16C G18C U32A, the yeast fitness was 0.556.
C5G A14U C49U C61U gave a yeast fitness of no more than 0.5.
With C5A G50A U53C C62A A69U the yeast fitness was no more than 0.5.
In the case of C5G A14G A65U, the yeast fitness is reported as 0.538.
With C5A G56A the yeast fitness was 1.
In the case of C5A G56C, the yeast fitness is reported as 0.666.
In the case of C5A U53C C62U, the yeast fitness is reported as no more than 0.5.
Work on C5A U7C C22G C24U A37C G51C C55U U59G yielded a yeast fitness of no more than 0.5.
In the case of C5A G63A C66U, the yeast fitness is reported as 0.651.
For C5G A14C A37G G52U C62G, the yeast fitness was no more than 0.5.
C5A U13G C34G C62G showed a yeast fitness of no more than 0.5.
For C5A U16C C33U G63C, the yeast fitness was no more than 0.5.
In the case of C5A G50A, the yeast fitness is reported as 0.87.
In the case of C5A U13C C29U C66U, the yeast fitness is reported as 0.549.
C5A U7C gave a yeast fitness of 0.655.
C5A U7A gave a yeast fitness of 0.636.
C5G A14C G18A A40G C46U C49U U53A gave a yeast fitness of no more than 0.5.
Work on C5G A14C A36C A45C G48A yielded a yeast fitness of no more than 0.5.
In the case of C5A U8C G38A C62G, the yeast fitness is reported as 0.643.
C5A U13G C24G C31A showed a yeast fitness of 0.514.
For C5A U19A C66U, the yeast fitness was 0.66.
C5A U28G gave a yeast fitness of 0.609.
C5A G44C U54C showed a yeast fitness of 0.556.
C5A U13C showed a yeast fitness of 0.926.
Work on C5A U54C yielded a yeast fitness of 0.722.
In the case of C5A U8C A21G A45C G56C, the yeast fitness is reported as 0.554.
In the case of C5A U8C A21G A45C G56C C66U, the yeast fitness is reported as no more than 0.5.
C5G A14G G44C C62U C66U A69C showed a yeast fitness of no more than 0.5.
For C5A U8C C11A A15G C27U A42U C61A C62U, the yeast fitness was 0.502.
Variant C5G A14U U28C C46G C61U has a yeast fitness of no more than 0.5.
Work on C5A U13A A45C A69C yielded a yeast fitness of 0.542.
Variant C5G A14U C24U C55G A70U has a yeast fitness of no more than 0.5.
C5A U16C U59G C66U gave a yeast fitness of 0.533.
C5A U16A C62U showed a yeast fitness of no more than 0.5.
For C5A U47A, the yeast fitness was 0.786.
With C5A G51A C61G the yeast fitness was no more than 0.5.
C5G A14C C29A C31G A36G U54A showed a yeast fitness of no more than 0.5.
C5A U8C G52A G58C gave a yeast fitness of no more than 0.5.
Work on C5A G48C G51C U53A C66A yielded a yeast fitness of 0.559.
With C5A U35G A69C the yeast fitness was no more than 0.5.
C5G A14U G67A gave a yeast fitness of 0.612.
With C5G A14G C27G the yeast fitness was no more than 0.5.
Variant C5G A15C A42C has a yeast fitness of 0.584.
Variant C5G A15C C46U U53G A57C has a yeast fitness of 0.588.
Variant C5A U19C U26G A36C has a yeast fitness of 0.571.
Variant C5G A14C C31G has a yeast fitness of no more than 0.5.
C5A U7C U19A G38C A42G C49G C55A A57C gave a yeast fitness of no more than 0.5.
C5A U16C A21C C33U A40G G63C showed a yeast fitness of no more than 0.5.
Work on C5A G63C yielded a yeast fitness of 0.761.
In the case of C5A U7C C62U, the yeast fitness is reported as no more than 0.5.
C5A U19A A57U showed a yeast fitness of 0.561.
Work on C5G A14C G44C yielded a yeast fitness of no more than 0.5.
With C5A G48C C62U the yeast fitness was 0.629.
With C5A U53A U59A A69U the yeast fitness was 0.712.
Work on C5G A15C C22A yielded a yeast fitness of 0.627.
Work on C5A G41A A57U yielded a yeast fitness of no more than 0.5.
Variant C5A U13G C34G A45U has a yeast fitness of 0.619.
Work on C5G A14G C33A G56A C61A yielded a yeast fitness of 0.583.
Work on C5A U35C G44A G48C yielded a yeast fitness of no more than 0.5.
Work on C5A G52C G67U A69U yielded a yeast fitness of no more than 0.5.
In the case of C5G A14U G18A A21U C31U C60U C61U C66G, the yeast fitness is reported as no more than 0.5.
For C5A U35C G44A G48C C55G C66G, the yeast fitness was no more than 0.5.
In the case of C5A U54G A65U, the yeast fitness is reported as no more than 0.5.
In the case of C5A U13A U59A U64G, the yeast fitness is reported as no more than 0.5.
In the case of C5A U26A C31A C49U, the yeast fitness is reported as no more than 0.5.
C5G A14G G17A A20G U32C G56C C60G gave a yeast fitness of no more than 0.5.
In the case of C5A U19A A20C C24G C34G, the yeast fitness is reported as no more than 0.5.
Variant C5A U28C G63C has a yeast fitness of 0.534.
For C5A U32C, the yeast fitness was 0.928.
For C5A U32A, the yeast fitness was 0.784.
Variant C5A U32G C49G has a yeast fitness of no more than 0.5.
Variant C5A U35G G41A G56A C66U has a yeast fitness of no more than 0.5.
With C5A U8C A21G A45C U47G G56C the yeast fitness was no more than 0.5.
C5G A14C A37G C46U G68C showed a yeast fitness of no more than 0.5.
C5A U54C A65U gave a yeast fitness of no more than 0.5.
C5G A14U U16C G18C U32A C62U gave a yeast fitness of no more than 0.5.
In the case of C5G A15C A42C G52A U53A, the yeast fitness is reported as no more than 0.5.
C5G A14C G18A C49U showed a yeast fitness of no more than 0.5.
For C5A U19A G38C U53C C61G G67A A69C, the yeast fitness was no more than 0.5.
For C5G A14C C29U C33G A65C, the yeast fitness was no more than 0.5.
Variant C5G A14C A37G A69U has a yeast fitness of no more than 0.5.
For C5G A14C U16A C30U G38C G41C C66U, the yeast fitness was no more than 0.5.
Variant C5A U13G U32A A42U G52A U54A C60G has a yeast fitness of 0.649.
C5A U7C C31U showed a yeast fitness of 0.605.
Variant C5A U35G G41A G56A has a yeast fitness of no more than 0.5.
C5A G58C showed a yeast fitness of 0.867.
Work on C5A G58A yielded a yeast fitness of 0.909.
Work on C5G A14C C29A C31G U54A A70G yielded a yeast fitness of 0.531.
With C5A G52A G68A the yeast fitness was no more than 0.5.
Work on C5A U8G U19C A37U G51A G52C U59C yielded a yeast fitness of no more than 0.5.
Work on C5A U26A yielded a yeast fitness of 0.717.
In the case of C5A U32A A36C, the yeast fitness is reported as no more than 0.5.
For C5A U19A C30G, the yeast fitness was 0.594.
For C5G A14U A43G G67C, the yeast fitness was 0.56.
With C5G A14G C33A G56A U59C C61A the yeast fitness was no more than 0.5.
C5A U16A A42C gave a yeast fitness of no more than 0.5.
Work on C5A U16C A42U yielded a yeast fitness of 0.672.
Variant C5A U7C U19C has a yeast fitness of no more than 0.5.
With C5A G52A G63A the yeast fitness was no more than 0.5.
In the case of C5A U35C G44A G48C C55G A69U, the yeast fitness is reported as 0.56.
In the case of C5A U28C C30U A36C A42G, the yeast fitness is reported as no more than 0.5.
Variant C5A U35G G68C has a yeast fitness of no more than 0.5.
For C5A G67A A69U, the yeast fitness was 0.523.
With C5A U13A C30G A69C the yeast fitness was no more than 0.5.
C5A U26A C33A A43C G56C showed a yeast fitness of 0.597.
C5G A14G G63C gave a yeast fitness of no more than 0.5.
Variant C5G A14C C30U has a yeast fitness of no more than 0.5.
In the case of C5A U53A, the yeast fitness is reported as 0.722.
C5G A14U C60A showed a yeast fitness of no more than 0.5.
C5A U8A U16G A20U A36G A57G G68A gave a yeast fitness of no more than 0.5.
For C5A G67A, the yeast fitness was 0.933.
Work on C5A U16G C27U C29U A36U G41A yielded a yeast fitness of 0.589.
C5G showed a yeast fitness of 0.992.
Variant C5A U7A G52A G67A has a yeast fitness of no more than 0.5.
With C5A U32A A36C A70G the yeast fitness was no more than 0.5.
Variant C5G A14C A37G C62G has a yeast fitness of 0.561.
Work on C5G A14C C29A C31G U54G yielded a yeast fitness of no more than 0.5.
Work on C5G A14C C29A C31G U54A yielded a yeast fitness of 0.638.
Variant C5A U16C A42U A57G has a yeast fitness of no more than 0.5.
In the case of C5A G68A, the yeast fitness is reported as 0.82.
C5A G68C gave a yeast fitness of 0.802.
In the case of C5A U19A C62A A69U, the yeast fitness is reported as no more than 0.5.
C5A U8C U13C A40G showed a yeast fitness of 0.522.
Work on C5A U13A A70C yielded a yeast fitness of no more than 0.5.
C5G A14U gave a yeast fitness of 0.607.
Variant C5G A14C has a yeast fitness of 0.625.
C5A U8C C11U G18A C31A A37U G67C gave a yeast fitness of no more than 0.5.
C5G A14U U16C G18A A21U A42G G68A gave a yeast fitness of no more than 0.5.
C5A U8G A37U G51A G52C A57G U59C gave a yeast fitness of 0.52.
With C5A U13C C29U the yeast fitness was no more than 0.5.
In the case of C5A U35C A57C, the yeast fitness is reported as no more than 0.5.
Work on C5A U28G A65U yielded a yeast fitness of no more than 0.5.
Work on C5A U19A G38C A57C C62U yielded a yeast fitness of no more than 0.5.
Variant C5A U32C C60U C61G has a yeast fitness of no more than 0.5.
